Reference: PMC7797712 (Medicinal Chemistry Research, 2021)

Key:
HBV core protein = HBV core protein (Hepatitis B virus genotype D subtype ayw, UniProt P03146); test: Western blot assay of HBV core protein dephosphorylation in AML12HBV_DE11 cells; format: cell-based; conditions: 30 h, ENAN-34017 2 µM, Bay 41-4109 2 µM, entecavir 1 µM
Method in brief: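 Controls: cells kept with tetracycline, or tetracycline-free and mock treated. Test cells tetracycline-free, treated 30 h, then lysed in LDS loading buffer and boiled 100 °C for 20 min. Run on 12% Bis-Tris gel in MOPS buffer, transferred to PVDF. Hyper-phosphorylated and dephosphorylated/hypophosphorylated core protein detected by western blot; β-actin loading control.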

[1] = system: cytoplasmic HBV-DNA replication in AML12HBV10 cells; test: Antiviral assay in AML12HBV10 cells; format: cell-based, hepatitis B virus; conditions: for EC50: Hepatitis B virus, AML12HBV10, 48 h, read-out: EC50 (50% inhibitory concentration of cytoplasmic HBV-DNA replication); for Anti-HBV potency compared with 27 (58031), in words: SAR statement of the text
Method in brief: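 AML12-derived mouse hepatocyte line carrying a tetracycline-inducible, envelope-deficient HBV genome; seeded at 2 × 10^4 cells/well in tetracycline-free medium. Next day, mock or twofold serial dilution (10 to 0.08 µM) for 48 h. Cells lysed in Tris-HCl pH 7.5/EDTA/NaCl/1% NP-40. Half the lysate NaOH-denatured, neutralised, dot-blotted and hybridised with 32P-labelled HBV minus-strand riboprobe. Phosphorimager quantification; EC50 = concentration reducing HBV DNA by 50%.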

AML12HBV10 cells = test: Cytotoxicity assay in AML12HBV10 cells; format: cell-based, mouse
Method in brief: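 Cells treated in tetracycline-free medium, as in the antiviral assay, with twofold serial dilution from 50 to 1.56 µM for 48 h. Viability checked by microscopy and measured by MTT. CC50 = concentration reducing viability by 50%.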

[2] = system: HBV replication in HepDES19 cells; test: Antiviral assay in HepDES19 cells; format: cell-based; conditions: Hepatitis B virus, HepDES19, read-out: EC50, inhibition of HBV-DNA replication
Method in brief: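 HepG2-derived line with a tetracycline-inducible, envelope-deficient HBV genome; seeded in 24-well plates and kept tetracycline-free for 2 days. Then mock or twofold serial dilution for a further 4 days. Cytoplasmic HBV core DNA extracted and measured by qPCR. EC50 from regression on biologically triplicate experiments, two independent experiments.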

Chain of HBV core protein (P03146 whole entry): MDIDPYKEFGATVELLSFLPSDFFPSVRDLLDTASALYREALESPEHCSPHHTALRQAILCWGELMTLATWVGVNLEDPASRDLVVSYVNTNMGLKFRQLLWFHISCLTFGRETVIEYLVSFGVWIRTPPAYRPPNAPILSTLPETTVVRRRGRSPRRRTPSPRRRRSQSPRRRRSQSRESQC

| Structure (SMILES) | Anti-HBV potency compared with 27 (58031), in words ([1]; AML12HBV10 cells) | other results |
| --- | --- | --- |
| O=C1CCN(C(=O)Nc2ccc(F)c(Cl)c2)CN1Cc1ccc(F)cc1F [Compound 27, N-(3-chloro-4-fluorophenyl)-3-(2,4-difluorobenzyl)-4-oxotetrahydropyrimidine-1(2H)-carboxamide] | – | Effect on Cp dephosphorylation (HBV core protein): inhibited Cp dephosphorylation; EC50 (50% inhibitory concentration of cytoplasmic HBV-DNA replication) ([1]; AML12HBV10 cells, 48 h treatment, dot-blot hybridization): submicromolar; Potency increase relative to 21 ([1]; AML12HBV10 cells, EC50 ratio): fourfold potency increase; EC50 [1]: 520 nM; Cytotoxicity at 50 μM (AML12HBV10 cells): no cytotoxicity; EC50 [2]: 840 nM |
| C=C1[C@H](CO)[C@@H](O)C[C@@H]1n1cnc2c(=O)[nH]c(N)nc21 [entecavir, reference compound] | – | Effect on Cp dephosphorylation (HBV core protein): did not affect Cp dephosphorylation |
| O=C1CC(CN2CCC(F)(F)C2)N(C(=O)Nc2ccc(F)c(Cl)c2)CN1Cc1ccc(F)cc1F (centres unmarked) [Compound 47, N-(3-chloro-4-fluorophenyl)-3-(2,4-difluorobenzyl)-6-((3,3-difluoropyrrolidin-1-yl)methyl)-4-oxotetrahydropyrimidine-1(2H)-carboxamide] | deteriorated the potency | – |
| O=C1CCN(C(=O)Nc2ccc(F)c(Cl)c2)CN1Cc1ccncc1 [Compound 29, N-(3-chloro-4-fluorophenyl)-4-oxo-3-(pyridin-4-ylmethyl)tetrahydropyrimidine-1(2H)-carboxamide] | less active | – |
| O=C1CC(CN2CCC(F)(F)CC2)N(C(=O)Nc2ccc(F)c(Cl)c2)CN1Cc1ccc(F)cc1F (centres unmarked) [Compound 46, N-(3-chloro-4-fluorophenyl)-3-(2,4-difluorobenzyl)-6-((4,4-difluoropiperidin-1-yl)methyl)-4-oxotetrahydropyrimidine-1(2H)-carboxamide] | deteriorated the potency | – |
| O=C1CCN(C(=O)Nc2ccc(F)c(Cl)c2)CN1CCc1ccc(F)cc1 [Compound 22, N-(3-chloro-4-fluorophenyl)-3-(4-fluorophenethyl)-4-oxotetrahydropyrimidine-1(2H)-carboxamide] | – | EC50 [1]: 5080 nM |
| O=C1CCN(C(=O)Nc2ccc(F)c(Cl)c2)CN1CC1CCN(c2ccccc2)C1 (centres unmarked) [Compound 32, N-(3-chloro-4-fluorophenyl)-4-oxo-3-((1-phenylpyrrolidin-3-yl)methyl)tetrahydropyrimidine-1(2H)-carboxamide] | failed to improve the potencies | – |
| O=C(NC1CN(C(=O)Nc2ccc(F)c(Cl)c2)CN(Cc2ccc(F)cc2F)C1=O)c1ccc(F)cc1F (centres unmarked) [Compound 53, N-(3-chloro-4-fluorophenyl)-5-(2,4-difluorobenzamido)-3-(2,4-difluorobenzyl)-4-oxotetrahydropyrimidine-1(2H)-carboxamide] | comparable or slightly better potencies | – |
| O=C1CCN(C(=O)Nc2ccc(F)c(Cl)c2)CN1Cc1ccc(F)cc1 [Compound 21, N-(3-chloro-4-fluorophenyl)-3-(4-fluorobenzyl)-4-oxotetrahydropyrimidine-1(2H)-carboxamide] | – | EC50 [1]: 2020 nM |
| COc1ccc(CN2CN(C(=O)Nc3ccc(F)c(Cl)c3)CCC2=O)c(OC)c1 [Compound 28, N-(3-chloro-4-fluorophenyl)-3-(2,4-dimethoxybenzyl)-4-oxotetrahydropyrimidine-1(2H)-carboxamide] | slightly weaker potency | – |
| O=C1CCN(C(=O)Nc2cc(Cl)c(F)c(Cl)c2)CN1Cc1ccc(F)cc1F [Compound 42, N-(3,5-dichloro-4-fluorophenyl)-3-(2,4-difluorobenzyl)-4-oxotetrahydropyrimidine-1(2H)-carboxamide] | reduced the activities | – |
| O=C1CCN(C(=O)Nc2ccc(F)c(C(F)F)c2)CN1Cc1ccc(F)cc1F [Compound 36, 3-(2,4-difluorobenzyl)-N-(3-(difluoromethyl)-4-fluorophenyl)-4-oxotetrahydropyrimidine-1(2H)-carboxamide] | comparable activities | – |
| O=C1CCN(C(=O)Nc2cc(F)c(F)cc2Cl)CN1Cc1ccc(F)cc1F [Compound 41, N-(2-chloro-4,5-difluorophenyl)-3-(2,4-difluorobenzyl)-4-oxotetrahydropyrimidine-1(2H)-carboxamide] | reduced the activities | – |
| CC1CC(=O)N(Cc2ccc(F)cc2F)CN1C(=O)Nc1ccc(F)c(Cl)c1 (centres unmarked) [Compound 44, N-(3-chloro-4-fluorophenyl)-3-(2,4-difluorobenzyl)-6-methyl-4-oxotetrahydropyrimidine-1(2H)-carboxamide] | reduced activity | – |
| O=C1CCN(C(=O)Nc2cccc(Cl)c2)CN1Cc1ccc(F)cc1F [Compound 35, N-(3-chlorophenyl)-3-(2,4-difluorobenzyl)-4-oxotetrahydropyrimidine-1(2H)-carboxamide] | comparable activities | – |
